# Bioassay records as filed in PubChem BioAssay.
# Cardio protect = cardioprotection against H2O2-induced cell death, primary screen, uHTS, H9c2 cells, ATPLite luminescence | H9c2 cardiomyocytes, H2O2 injury protection, 2 h | protection from H2O2 cell death, % at 20 µM | 360,000 tested, 0.63% active | AID 588492, 2011;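 active means compounds giving at least 50% protection of heart cells from peroxide-induced death in the single-dose screen, raw or plate-pattern-corrected value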;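 further: 0% = DMSO wells with peroxide and 100% = DMSO wells without peroxide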
# Tn7 DDE FP = inhibitors of Tn7 peptide binding to fibrin DD(E), primary screen, biochemical, fluorescence polarization, human fibrin, Tn7 probe; inhibition, % at 8.3 µM; 370,000 tested, 0.13% active; FP displacement of FITC-Tn7 peptide from fibrin DD(E); 0% = median of compound wells per plate; Fibrinogen beta chain (Homo sapiens), P02675;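 active means inhibition above the mean of compounds falling within the control limits plus 3 SD of them, cut at about 14% in these data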;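 further: 0% = plate median of compound wells and 100% = 10 µM Aha-Tn7 peptide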
#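 assay system = human clot-derived fibrin DD(E) complex | quantity = Fibrin-DD(E) at 2 µM final | timing = 10 min preincubation, 3 h with tracer, room temperature | signal = fluorescence polarization | measure = percent inhibition | benchmarks = high control wells with 10 µM unlabelled Aha-Tn7 peptide (full inhibition) | replicates = singlicate testing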
# MT1-MMP act inh = blockers of MT1-MMP proenzyme processing, primary screen, HT1080 RFP-PRO-GFP cells, GFP/RFP fluorescence; Matrix metalloproteinase-14 (Homo sapiens), P50281; GFP/RFP ratio fluorescence, overnight; percent of plate control window, DMSO zero; GFP/RFP ratio change, % at 20 µM; 360,000 tested, 0.061% active; AID 651647, 2012;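 active means GFP/RFP ratio change of at least 30% with cell ATP level not reduced by more than half and red fluorescence within 50% of control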
#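 Test system: HT1080 RFP-PRO-GFP cells; Benchmarks: DMSO and RFP-L50D-GFP cell wells; Timing: cells overnight before dosing, compound overnight, 37 °C, 5% CO2; Compound: one 20 µM compound dose with 1% DMSO; Read-out: GFP/RFP fluorescence ratio.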
# Tn6 DDE FP = inhibitors of Tn6 peptide binding to fibrin DD(E), primary screen, biochemical, fluorescence polarization, human fibrin, Tn6 probe; inhibition, % at 8.3 µM; Fibrin DD(E) TRITC-Tn6 fluorescence polarization displacement; 370,000 tested, 0.21% active; AID 720509, 2013;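 active means inhibition above a per-campaign cutoff: mean of compounds within control limits plus 3 SD, cut at about 15% in these data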;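 further: 0% = median of all compound wells on the plate and 100% = blocking peptide control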
# TAG inh = inhibitors of triacylglycerol accumulation, primary screen, cell-based, uHTS, fluorescence, H9c2; H9c2 cells, Nile Red lipid (TAG) fluorescence; cells loaded with 200 µM oleic acid; inhibition, % at 12.5 µM; 230,000 tested, 0.66% active; AID 651582, 2012;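 active means pattern-corrected inhibition of lipid staining of at least 50% with the nuclear-stain viability signal not falling by more than 50%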;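 further: 0% = DMSO wells and 100% = triacsin C control wells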
# DAGLB inhibitor = DAGLB lipase inhibitors, primary screen, biochemical, fluorescence, HTS | 340,000 tested, 0.059% active | HEK293T DAGLB membrane lysate, EnzChek fluorogenic substrate | inhibition, % at 5.17 µM | AID 504411, 2011 | Diacylglycerol lipase-beta (Homo sapiens), Q8NCG7; in the data active means inhibition above about 34%;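 further: 0% = enzyme with vehicle and 100% = wells lacking enzyme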
# Target sequence (Q8NCG7 whole entry, looked up): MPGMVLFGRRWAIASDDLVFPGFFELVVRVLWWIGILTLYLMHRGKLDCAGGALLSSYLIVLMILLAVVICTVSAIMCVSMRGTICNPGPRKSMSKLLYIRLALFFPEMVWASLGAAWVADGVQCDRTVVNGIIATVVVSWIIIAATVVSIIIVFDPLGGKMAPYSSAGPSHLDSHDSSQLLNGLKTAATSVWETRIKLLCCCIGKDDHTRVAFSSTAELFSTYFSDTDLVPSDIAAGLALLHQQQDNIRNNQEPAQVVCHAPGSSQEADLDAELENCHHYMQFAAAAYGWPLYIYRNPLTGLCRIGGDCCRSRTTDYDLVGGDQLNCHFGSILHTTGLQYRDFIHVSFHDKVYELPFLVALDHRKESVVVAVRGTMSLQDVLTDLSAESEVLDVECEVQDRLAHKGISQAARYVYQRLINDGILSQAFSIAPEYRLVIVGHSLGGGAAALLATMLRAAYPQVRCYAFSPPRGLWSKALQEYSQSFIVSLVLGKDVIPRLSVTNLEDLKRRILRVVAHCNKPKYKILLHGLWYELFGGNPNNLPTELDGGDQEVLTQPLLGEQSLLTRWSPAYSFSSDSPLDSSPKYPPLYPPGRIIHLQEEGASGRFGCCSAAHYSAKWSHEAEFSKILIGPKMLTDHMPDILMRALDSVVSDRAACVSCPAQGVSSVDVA
# Starred values were filed as active, the others as inactive; . = not tested or not shown. Sampled rows, rich in hits. Any-hit rate of the full collection: about 1.4%.
SMILES,Cardio protect,Tn7 DDE FP,MT1-MMP act inh,Tn6 DDE FP,TAG inh,DAGLB inhibitor
O=C(NCCc1ccccc1)OCc1cn(-c2ccc(F)cc2)nn1,.,8,.,-1,.,.
Cc1cc(=O)oc2cc(OCC(=O)N/N=C/c3cc([N+](=O)[O-])ccc3O)ccc12,55*,-3,7,0,.,6
CC(=NNc1nc2ccccc2o1)c1ncccn1,9,7,-13,4,51*,9
Cc1cnc(C=O)c2cccc([N+](=O)[O-])c12,57*,7,-3,4,11,0
CCOc1ccc(CCNC(=O)c2cc3c(C)nccc3[nH]c2=O)cc1OCC,72*,3,0,3,-6,0
CN(C)CCCNC(=O)C[C@H]1C[C@H](C(=O)N2CCOCC2)[C@@]2(CCC3CCCC3)c3[nH]c4cc(-c5ccco5)ccc4c3CCN2C1=O,-7,-4,-3,1,60*,3
CCCc1cc2c(cc1NC(=O)c1ccc(Br)cc1)OCO2,56*,5,-2,-2,.,-3
COc1cc(/C=N/NC(=O)c2cccnc2)ccc1OS(=O)(=O)c1ccc(C)cc1,16,4,4,-11,7,-1
Oc1ccc(Cl)cc1C=Nc1ccccc1Br,48,-5,-3,4,.,-1
CCOc1ccccc1Nc1nnc(SCC(=O)Nc2nc(-c3ccc(OC)cc3)cs2)s1,20,1,-1,0,35,1
COc1cccc(-c2nnc3sc(-c4ccco4)nn23)c1,17,0,-1,0,-1,-7
O=C(COc1ccc(Cl)cc1)NCc1n[nH]c(=O)c2ccccc12,81*,3,1,2,4,-2
CCCn1c(NC(=O)c2ccccc2)nc2ccccc21,52*,12,5,6,-1,-4
CCC(=O)NC(c1ccc(C)cc1)c1cc([N+](=O)[O-])c2cccnc2c1O (centres undefined),49,9,-5,0,.,25
C=CCNC(=O)CN(C(=O)c1ccncn1)c1cccc(Br)c1,.,2,.,-8,.,.
Cc1cc(C)c2c(N)c(C(=O)N/N=C/c3cccnc3)sc2n1,66*,4,12,-1,3,.
Nc1nc(NCCO)nc(N2CCCCCC2)c1[N+](=O)[O-],-6,-2,-3,3,.,1
COCCN(CC(=O)Nc1cccc(C)c1C)C(=O)/C=C/c1ccc2c(c1)OCCO2,7,-2,1,-6,-11,-1
Cn1c(O)c(N=Nc2nc(-c3ccccc3)cs2)c2ccccc21,62*,-6,-9,-5,.,5
C[C@]12CC[C@@H]3c4ccc(O[C@@H]5O[C@H](C(=O)O)[C@@H](O)[C@H](O)[C@H]5O)cc4CC[C@H]3[C@@H]1C[C@@H](O)[C@@H]2O,-1,-4,-1,-4,-1,-1
COc1ccc(-c2nn3c(-c4ccco4)nnc3s2)cc1OC,77*,-8,5,11,5,2
Cn1c(/C=N/NC(=O)c2ccccc2)nc2ccccc21,65*,9,10,-1,.,1
Cc1ccc2c(c1)c1c(n2CC(O)CNC2CCCC2)CCCC1 (centres undefined),-1,1,1,-6,99*,-1
COc1ccccc1CN(Cc1nc2ccccc2c(=O)[nH]1)S(=O)(=O)c1ccc2ccccc2c1,58*,-6,-10,1,.,1
CC(=O)OCc1nc2sc(C)c(C)c2c(=O)[nH]1,51*,8,5,-9,23,-1
O=C(OCC(=O)N1CCCCCC1)c1n[nH]c(=O)c2ccccc12,51*,2,13,10,8,1
CC(=O)C1=C(O)C(=O)N(c2cc(C(C)(C)C)on2)C1c1ccc(C(C)C)cc1 (centres undefined),-3,.,4,.,.,22
